Calls of active or inactive are those of the source. The calls are words filed in the database; no cut-off is given here.
Experiments:
[1] = tested on: HCT-116; assay: Induction of apoptosis in human HCT-116 cells assessed as necrotic cells at 1 uM incubated for 48 hrs by annexin-V and propidium iodide staining based flow cytometry analysis (reference value: 0.36 %); type: functional
[2] = tested on: HCT-116; assay: Induction of apoptosis in human HCT-116 cells assessed as necrotic cells at 0.5 uM incubated for 48 hrs by annexin-V and propidium iodide staining based flow cytometry analysis (reference value: 0.36 %); type: functional
[3] = tested on: HCT-116; assay: Induction of apoptosis in human HCT-116 cells assessed as late apoptotic cells at 1 uM incubated for 48 hrs by annexin-V and propidium iodide staining based flow cytometry analysis (reference value: 1.48 %); type: functional
[4] = tested on: HCT-116; assay: Induction of apoptosis in human HCT-116 cells assessed as early apoptotic cells at 2.5 uM incubated for 48 hrs by annexin-V and propidium iodide staining based flow cytometry analysis (reference value: 1.87 %); type: functional
[5] = tested on: HCT-116; assay: Induction of apoptosis in human HCT-116 cells assessed as early apoptotic cells at 1 uM incubated for 48 hrs by annexin-V and propidium iodide staining based flow cytometry analysis (reference value: 1.87 %); type: functional
[6] = tested on: HCT-116; assay: Induction of apoptosis in human HCT-116 cells assessed as early apoptotic cells at 0.5 uM incubated for 48 hrs by annexin-V and propidium iodide staining based flow cytometry analysis (reference value: 1.87 %); type: functional
[7] = tested on: HCT-116; assay: Induction of apoptosis in human HCT-116 cells assessed as viable cells at 1 uM incubated for 48 hrs by annexin-V and propidium iodide staining based flow cytometry analysis (reference value: 96.29 %); type: functional; details: read-out: Activity
[8] = tested on: HCT-116; assay: Induction of apoptosis in human HCT-116 cells assessed as viable cells at 0.5 uM incubated for 48 hrs by annexin-V and propidium iodide staining based flow cytometry analysis (reference value: 96.29 %); type: functional; details: read-out: Activity
[9] = tested on: HCT-116; assay: Induction of mitochondrial membrane potential loss in human HCT-116 cells assessed as cells with depolarized mitochondria by measuring increase in J-monomer green fluorescence intensity at 0.5 uM incubated for 48 hrs by JC1 staining based flow cytometry analysis (reference value: 12.53 %); type: functional
[10] = tested on: HCT-116; assay: Induction of mitochondrial membrane potential loss in human HCT-116 cells assessed as cells with depolarized mitochondria by measuring increase in J-monomer green fluorescence intensity at 1 uM incubated for 48 hrs by JC1 staining based flow cytometry analysis (reference value: 12.53 %); type: functional
[11] = tested on: HCT-116; assay: Induction of mitochondrial membrane potential loss in human HCT-116 cells assessed as cells with depolarized mitochondria by measuring increase in J-monomer green fluorescence intensity at 2.5 uM incubated for 48 hrs by JC1 staining based flow cytometry analysis (reference value: 12.53 %); type: functional
[12] = tested on: HCT-116; assay: Induction of mitochondrial membrane potential loss in human HCT-116 cells assessed as cells with hyperpolarized mitochondria by measuring decrease in J-aggregates red fluorescence intensity at 0.5 uM incubated for 48 hrs by JC1 staining based flow cytometry analysis (reference value: 86.42 %); type: functional; set-up: scale not given: the % may be the effect or the level left
[13] = tested on: HCT-116; assay: Induction of mitochondrial membrane potential loss in human HCT-116 cells assessed as cells with hyperpolarized mitochondria by measuring decrease in J-aggregates red fluorescence intensity at 2.5 uM incubated for 48 hrs by JC1 staining based flow cytometry analysis (reference value: 86.42 %); type: functional; set-up: scale not given: the % may be the effect or the level left
[14] = tested on: HCT-116; assay: Induction of apoptosis in human HCT-116 cells assessed as loose cell structure at 0.5 to 2.5 uM incubated for 48 hrs by DAPI staining based fluorescence microscopic analysis; type: functional; details: dose microM 0.5-2.5, time 48.0 hrs
In short: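 Nuclear morphology was imaged by fluorescence microscopy using a DAPI filter at 200×; untreated cells served as control.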

[15] = tested on: HCT-116; assay: Induction of apoptosis in human HCT-116 cells assessed as increase in DNA breakdown incubated for 24 hrs by acridine orange staining based microscopic analysis; type: functional, cell-based; details: dose microM 0.5-2.5, time 24.0 hrs
In short: (§1)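 HCT-116 cells were incubated at 0.5, 1.0 and 2.5 µM for 24 h and stained with acridine orange. Green fluorescence (excitation 480-490 nm), chromatin distribution and blebbing were inspected microscopically at 200× against untreated controls.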

[16] = tested on: HCT-116; assay: Induction of apoptosis in human HCT-116 cells assessed as reduction in green fluorescence intensity at 0.5 to 2.5 uM incubated for 24 hrs by acridine orange staining based microscopic analysis; type: functional, cell-based; details: dose microM 0.5-2.5, time 24.0 hrs; in short: as §1
[17] = tested on: HCT-116; assay: Induction of apoptosis in human HCT-116 cells assessed as membrane blebbing at 0.5 to 2.5 uM incubated for 24 hrs by acridine orange staining based microscopic analysis; type: functional, cell-based; details: dose microM 0.5-2.5, time 24.0 hrs; in short: as §1
[18] = tested on: HCT-116; assay: Induction of apoptosis in human HCT-116 cells assessed as irregular distribution of chromatin at 0.5 to 2.5 uM incubated for 24 hrs by acridine orange staining based microscopic analysis; type: functional, cell-based; details: dose microM 0.5-2.5, time 24.0 hrs; in short: as §1
[19] = tested on: HCT-116; assay: Cytotoxicity against human HCT-116 cells assessed as reduction in cell viability at 0.5 to 2.5 uM incubated for 48 hrs by phase contrast microscopy; type: functional, cell-based; details: dose microM 0.5-2.5, time 48.0 hrs
[20] = tested on: HCT-116; assay: Inhibition of colony formation in human HCT-116 cells incubated for 10 days by crystal violet staining based assay; type: functional, cell-based; details: dose microM 0.25-1, time 10.0 day
In short: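 HCT-116 cells exposed in medium to 0.25, 0.5 and 1 μM over 10 days to allow colonies to form. Colonies visualised by crystal violet staining and counted relative to untreated control cells.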

[21] = tested on: HCT-116; assay: Induction of cell cycle arrest in human HCT-116 cells assessed as G0/G1 phase incubated for 48 hrs by propidium iodide based flow cytometry analysis; type: functional; details: dose microM 0.5-2.5, time 48.0 hrs
[22] = tested on: HCT-116; assay: Induction of cell cycle arrest in human HCT-116 cells assessed as G2/M phase at 0.5 uM incubated for 48 hrs by propidium iodide based flow cytometry analysis (reference value: 15.3 %); type: functional
[23] = tested on: HCT-116; assay: Induction of cell cycle arrest in human HCT-116 cells assessed as S phase at 2.5 uM incubated for 48 hrs by propidium iodide based flow cytometry analysis (reference value: 7.8 %); type: functional
[24] = tested on: HCT-116; assay: Induction of cell cycle arrest in human HCT-116 cells assessed as S phase at 1 uM incubated for 48 hrs by propidium iodide based flow cytometry analysis (reference value: 7.8 %); type: functional
[25] = tested on: HCT-116; assay: Induction of cell cycle arrest in human HCT-116 cells assessed as G0/G1 phase at 2.5 uM incubated for 48 hrs by propidium iodide based flow cytometry analysis (reference value: 28.2 %); type: functional
[26] = tested on: HCT-116; assay: Induction of cell cycle arrest in human HCT-116 cells assessed as G0/G1 phase at 0.5 uM incubated for 48 hrs by propidium iodide based flow cytometry analysis (reference value: 28.2 %); type: functional
[27] = tested on: HCT-116; assay: Induction of cell cycle arrest in human HCT-116 cells assessed as sub-G1 phase at 2.5 uM incubated for 48 hrs by propidium iodide based flow cytometry analysis (reference value: 2.1 %); type: functional
[28] = tested on: HCT-116; assay: Induction of cell cycle arrest in human HCT-116 cells assessed as sub-G1 phase at 0.5 uM incubated for 48 hrs by propidium iodide based flow cytometry analysis (reference value: 2.1 %); type: functional
[29] = tested on: BT-474; assay: Cytotoxicity against human BT-474 cells assessed as reduction in cell viability incubated for 48 hrs by MTT assay; type: functional, cell-based; details: BT-474, 48 h
In short: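 Cancer cell lines were exposed to drug for 48 h, and the 50% inhibitory concentration was determined. Values are averages of three individual experiments. A549, HCT-116, BT-474 and MDA-MB-231 are human lines; B16F10 is a murine melanoma line.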

`O=C(/C=C\Nc1ccc(Cl)cc1)c1nc(-c2ccc(F)cc2)n2ccccc12` gave an Activity [1] of 3.49%, an Activity [2] of 0.68% and an Activity [3] of 6.94%. For the same compound, the Activity [4] was 2.29%, the Activity [5] was 3.78% and the Activity [6] was 6.17%. For the same compound, the viability at 1 µM [7] was 85.8%, the viability at 0.5 µM [8] was 87.5% and the Activity [9] was 13.5%. The Activity [10] was 20.53%, the Activity [11] was 20.68% and the Activity [12] was 85.48%. The Activity [13] was 76.3%, the Activity [14] was “Active” and the Activity [15] was “Dose-dependent effect”. For the same compound, the Activity [16] was “Active”, the Activity [17] was “Active” and the Activity [18] was “Active”. The Activity [19] was “Active”, the inhibition [20] was “Dose-dependent effect” and the Activity [21] was “Dose-dependent effect”. The Activity [22] was 15%, the Activity [23] was 8.5% and the Activity [24] was 9.7%. For the same compound, the Activity [25] was 41.9%, the Activity [26] was 31.5% and the Activity [27] was 1.6%. The Activity [28] was 1.2% and the IC50 [29] was 7.03 µM.

Reference: ChEMBL document CHEMBL4665711, “Synthesis of (Z)-3-(arylamino)-1-(3-phenylimidazo[1,5-a]pyridin-1-yl)prop-2-en-1-ones as potential cytotoxic agents” (Bioorg Med Chem Lett, 2020)
